“Also recorded” adds a separate entry of the source. Like-named read-outs stand apart in the source and are kept apart here.
What was measured:
[1] = tested on: C. hominis; experiment: Cytopathic effect; assay type: cell-based, Cryptosporidium hominis; settings: HCT-8, 48 h, read-out: Ch CPE EC50
In short: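 HCT-8 cells were grown at 37 °C, 5% CO2 in RPMI-1640 with 10% heat-inactivated FBS. Oocysts were excysted in 10 mM HCl/HBSS for 10 min at 37 °C, then in 2 mM sodium taurocholate in L-15/UltraCULTURE medium for 5 min. Infected cells were seeded onto pre-spotted compound (10-point, 3-fold dilution; DMSO and reference-inhibitor controls) and incubated 48 h. Cells were then lysed for a viability read-out, and concentration-response curves were fitted.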

[2] = target: T1, CpPI(4)K (Cryptosporidium parvum, UniProt Q5CVD3); experiment: PI; assay type: biochemical, C. parvum; settings: CpPI(4)K IC50, 3 μM ATP
T1 sequence (Q5CVD3 1-1114): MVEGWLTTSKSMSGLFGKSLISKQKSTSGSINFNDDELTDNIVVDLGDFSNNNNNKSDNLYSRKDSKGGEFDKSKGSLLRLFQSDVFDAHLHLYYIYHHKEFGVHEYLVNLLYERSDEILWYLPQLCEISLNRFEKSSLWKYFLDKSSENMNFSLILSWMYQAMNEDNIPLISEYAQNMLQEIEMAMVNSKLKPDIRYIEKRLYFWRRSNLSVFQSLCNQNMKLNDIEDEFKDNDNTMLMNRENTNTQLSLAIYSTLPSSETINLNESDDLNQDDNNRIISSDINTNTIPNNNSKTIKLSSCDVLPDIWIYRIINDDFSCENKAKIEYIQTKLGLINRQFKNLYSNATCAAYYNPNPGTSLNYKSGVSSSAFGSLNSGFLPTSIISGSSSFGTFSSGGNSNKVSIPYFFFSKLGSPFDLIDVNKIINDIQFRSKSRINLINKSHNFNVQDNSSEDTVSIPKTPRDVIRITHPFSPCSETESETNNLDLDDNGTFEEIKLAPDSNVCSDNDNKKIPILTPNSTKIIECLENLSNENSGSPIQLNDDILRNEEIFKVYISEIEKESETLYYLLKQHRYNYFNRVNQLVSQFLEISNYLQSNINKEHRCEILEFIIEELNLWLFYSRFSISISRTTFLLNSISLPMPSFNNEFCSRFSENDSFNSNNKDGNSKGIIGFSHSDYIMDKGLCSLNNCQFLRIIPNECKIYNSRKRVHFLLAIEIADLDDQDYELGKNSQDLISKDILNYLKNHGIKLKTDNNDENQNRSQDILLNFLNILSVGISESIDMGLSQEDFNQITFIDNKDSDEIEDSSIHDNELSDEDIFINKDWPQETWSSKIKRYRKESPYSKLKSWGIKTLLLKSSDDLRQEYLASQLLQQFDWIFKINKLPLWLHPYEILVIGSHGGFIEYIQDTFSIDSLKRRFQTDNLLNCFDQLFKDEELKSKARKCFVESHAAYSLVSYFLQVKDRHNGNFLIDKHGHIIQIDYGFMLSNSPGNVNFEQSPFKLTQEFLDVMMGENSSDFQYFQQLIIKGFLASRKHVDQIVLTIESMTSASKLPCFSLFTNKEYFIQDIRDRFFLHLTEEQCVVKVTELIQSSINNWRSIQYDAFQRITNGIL
In short: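 Enzyme was pre-incubated with compound for 5 min at room temperature. The reaction was started with substrate mix at twice final strength (PI, ATP, Tris-HCl pH 7.5, DTT, 0.05% Triton X-100, MnCl2) and run 50 min at room temperature. ADP was measured by ADP-Glo luminescence. IC50s came from in-plate duplicate 10-point 3-fold dilutions, with DMSO and reference-inhibitor controls. The C. parvum enzymes (wild type and mutants) were full-length proteins expressed from baculovirus in Sf21 cells.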

[3] = tested on: HepG2; experiment: Cytotoxicity assay; assay type: cell-based, human
[4] = Liver microsomes metabolic stability; assay type: in vitro ADME; settings: rat
In short: (§1)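 Test compound was incubated with liver microsomes or hepatocytes of each species, and parent depletion was quantified by LC-MS/MS. From this, in vitro half-life and intrinsic clearance were derived, along with predicted metabolic clearance and hepatic extraction ratio.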

[5] = Liver microsomes metabolic stability; assay type: in vitro ADME; settings: dog
In short: as §1

[6] = Liver microsomes metabolic stability; assay type: in vitro ADME; settings: human
In short: as §1

[7] = Hepatocytes metabolic stability; assay type: in vitro ADME; settings: mouse; for half-life / hepatocyte CLint: hepatocytes
In short: as §1

[8] = Stability in intestinal S9 fraction; assay type: in vitro ADME; settings: mouse
In short: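 Test compound added to intestinal S9 fraction of each species to start the reaction. Incubated in a shaking water bath at 37 °C, with samples taken at sequential timepoints. Samples quenched with ice-cold acetonitrile and analysed by LC-MS/MS. Half-life calculated from the rate of parent compound depletion.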

[9] = Plasma stability; assay type: in vitro ADME; settings: human
In short: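 Test compound was added to plasma and incubated at 37 °C in a shaking water bath, with samples taken at sequential timepoints. Samples were quenched with ice-cold acetonitrile and analysed by LC-MS/MS, and half-life was calculated from the depletion rate.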

[10] = Plasma protein binding; assay type: in vitro ADME; settings: dog
[11] = target: T2, CYP3A4 (Homo sapiens, UniProt P08684); experiment: CYP450 reversible inhibition; assay type: in vitro ADME
T2 sequence (P08684 whole entry): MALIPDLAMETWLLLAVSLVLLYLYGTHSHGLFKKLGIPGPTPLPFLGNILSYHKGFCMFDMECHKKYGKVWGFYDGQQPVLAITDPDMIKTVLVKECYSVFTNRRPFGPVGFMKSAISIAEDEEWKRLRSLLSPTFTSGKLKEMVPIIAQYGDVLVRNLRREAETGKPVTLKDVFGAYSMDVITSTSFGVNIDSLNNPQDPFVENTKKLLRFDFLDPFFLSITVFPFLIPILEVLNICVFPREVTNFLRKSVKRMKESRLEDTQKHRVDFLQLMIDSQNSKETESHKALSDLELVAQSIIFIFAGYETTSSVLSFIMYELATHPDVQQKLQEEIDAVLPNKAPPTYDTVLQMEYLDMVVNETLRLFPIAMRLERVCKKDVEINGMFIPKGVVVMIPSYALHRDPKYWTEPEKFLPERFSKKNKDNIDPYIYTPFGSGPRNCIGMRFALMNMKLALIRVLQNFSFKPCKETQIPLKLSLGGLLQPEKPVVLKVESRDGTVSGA

[12] = target: T2, CYP3A4; experiment: CYP3A4 time-dependent inhibition; assay type: in vitro ADME
[13] = tested on: CYP3A4 / 1A2 / 2B6; experiment: CYP3A4 / 1A2 / 2B6 hepatocyte induction assay; assay type: in vitro ADME
[14] = target: hERG (Homo sapiens, UniProt Q12809); experiment: hERG binding assay
Sequence of hERG (Q12809 whole entry): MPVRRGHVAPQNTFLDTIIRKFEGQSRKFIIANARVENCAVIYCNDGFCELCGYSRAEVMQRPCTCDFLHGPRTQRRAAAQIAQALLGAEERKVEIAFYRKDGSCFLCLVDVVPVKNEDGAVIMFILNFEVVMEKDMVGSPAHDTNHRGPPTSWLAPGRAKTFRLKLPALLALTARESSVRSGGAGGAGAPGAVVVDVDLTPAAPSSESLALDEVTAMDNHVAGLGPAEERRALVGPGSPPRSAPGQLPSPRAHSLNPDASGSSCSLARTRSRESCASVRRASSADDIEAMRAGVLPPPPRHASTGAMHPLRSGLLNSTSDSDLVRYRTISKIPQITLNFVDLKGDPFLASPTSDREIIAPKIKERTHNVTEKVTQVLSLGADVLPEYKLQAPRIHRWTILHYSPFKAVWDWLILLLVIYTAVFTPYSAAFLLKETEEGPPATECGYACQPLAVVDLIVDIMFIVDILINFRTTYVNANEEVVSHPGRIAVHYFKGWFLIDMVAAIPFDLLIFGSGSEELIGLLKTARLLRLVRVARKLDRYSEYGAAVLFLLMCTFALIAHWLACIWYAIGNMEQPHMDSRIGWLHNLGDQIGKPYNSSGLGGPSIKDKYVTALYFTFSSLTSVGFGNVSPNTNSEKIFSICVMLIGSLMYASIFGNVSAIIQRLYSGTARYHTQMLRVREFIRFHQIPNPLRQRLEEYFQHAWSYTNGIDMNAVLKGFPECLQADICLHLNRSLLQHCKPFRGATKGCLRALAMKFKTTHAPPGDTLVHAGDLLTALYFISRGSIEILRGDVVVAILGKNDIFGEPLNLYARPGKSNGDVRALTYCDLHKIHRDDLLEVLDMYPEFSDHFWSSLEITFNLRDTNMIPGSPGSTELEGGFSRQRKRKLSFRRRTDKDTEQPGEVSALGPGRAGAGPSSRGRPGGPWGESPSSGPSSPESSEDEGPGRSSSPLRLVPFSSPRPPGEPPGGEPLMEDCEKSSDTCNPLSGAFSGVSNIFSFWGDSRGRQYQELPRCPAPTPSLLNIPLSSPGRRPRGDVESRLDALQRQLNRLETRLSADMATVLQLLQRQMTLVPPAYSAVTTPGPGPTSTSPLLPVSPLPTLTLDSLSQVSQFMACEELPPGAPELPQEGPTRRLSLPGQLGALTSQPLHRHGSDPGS
In short: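 Binding was measured in hERG-expressing HEK293 cells. Concentration-response curves were typically 6-point, spanning 0.37 to 30.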

[15] = target: hERG potassium channel (Homo sapiens, UniProt Q12809); experiment: hERG Q-Patch; assay type: cell-based
Sequence of hERG potassium channel (Q12809 whole entry): as above
In short: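 hERG potassium current was recorded at near-physiological temperature in stably transfected mammalian cells expressing hERG. The test compound was applied as a 4-point dose response spanning 1–30.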

[16] = tested on: Salmonella typhimurium strains TA98 and TA100; experiment: Mini-Ames
In short: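 Histidine-auxotrophic S. typhimurium TA98 and TA100 were exposed to test compound with and without rat liver S9.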

[17] = tested on: rat reticulocytes; experiment: In vivo rat peripheral blood micronucleus assay
In short: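 Peripheral blood was taken on days 3 and 15, in randomized order, from animals in the 2-week rat toxicology study. Micronucleated reticulocytes were counted by flow cytometry.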

Row | Compound | IC50 [2] [µM] | SI (selectivity index) HepG2 CC50 / C. parvum EC50 ratio [3] | Microsomal ER [4] [%] | Microsomal ER [5] [%] | Microsomal ER [6] [%] | Hepatocytes ER [7] [%] | half-life [7] [h] | hepatocyte CLint [7] [µL/min/1e6 cells] | half-life [8] [h] | IC50 [11] [µM] | Time dependent inhibition 3A4 [12] | CYP3A4 / 1A2 / 2B6 hepatocyte induction assay [13] | IC50 [14] [µM] | IC50 [15] [µM] | Mini-AMES [16] | In vivo rat reticulocytes MN induction [17] | other results
1 | CNC(=O)c1ccc(-c2cnn3ccc(C(=O)N(C)c4ccc(Cl)c(C(=O)OC)c4)cc23)cc1 [EDI048, methyl 2-chloro-5-(N-methyl-3-(4-(methylcarbamoyl)phenyl)pyrazolo[1,5-a]pyridine-5-carboxamido)benzoate] | 0.004 ± 0.002 | > 100 | 96 | 94 | 92 | 93 | 0.0467 | > 250 | 0.75 | 10.5 | Weak positive | Non-inducer | > 30 | 8.3 | Negative | Negative | EC50 ([1]; Cryptosporidium hominis): 0.05 ± 0.001 µM; selectivity ratio at 96 h ([3]; human, HepG2 cells (ATCC CRL-10741)): > 500; CC50 ([3]; read-out: HepG2 CC50, 96 h): 28.1 µM; microsomal CLint ([4]; liver microsomes): > 700 µL/min/mg; microsomal CLint ([5]; liver microsomes): 271 µL/min/mg; microsomal CLint ([6]; liver microsomes): 222 µL/min/mg; Plasma T1/2 [9]: > 2 h; half-life ([9]; Plasma T1/2, human plasma): > 4 h; fraction unbound ([10]; plasma): 0.061; KI (inactivation) ([12]; human): 2.1 µM
2 | CN(C(=O)c1ccn2ncc(-c3ccc(C(N)=O)cc3)c2c1)c1ccc(C#N)cn1 [KDU731, 3–(4-carbamoylphenyl)-N-(5-cyanopyridin-2-yl)-N-methylpyrazolo [1,5-a]pyridine-5-carboxamide, reference compound] | 0.017 ± 0.008 | > 100 | 47 | 67 | 39 | 18 | > 2.92 | < 4 | > 4 | > 50 | Negative | Non-inducer | > 30 | 23 | Negative | induce micronuclei; also recorded: Positive | EC50 ([1]; C. hominis): 0.13 µM; microsomal CLint [4]: 29 µL/min/mg; microsomal CLint [5]: 36 µL/min/mg; microsomal CLint [6]: 13 µL/min/mg; half-life [9]: > 2 h; % Plasma protein binding [10]: 70.8%

Reference: publication PMC11522000 (Nature Microbiology, 2024)
